Activity calls are given as the source filed them. No cut-off for these calls is given here.
Legend:
[1] = Inhibition of amyloid beta (1 to 40) aggregation by beta amyloid self seeding thioflavin T assay
Procedure, shortened: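 Compound was incubated with 30 μM Aβ(1-40) in 50 mM NaPi, 150 mM NaCl, 1 M urea, 0.02% w/v NaN3, pH 7.5. Thioflavin T at 5 µM was added after fibril formation, and fluorescence was read as β-sheet fibril content. IC50 came from eight concentrations by logit transformation of the titration curves. Values are the mean of two separate experiments.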

[2] = Inhibition of amyloid beta (1 to 40) aggregation by beta amyloid self seeding radioassay
Procedure, shortened: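 Aβ(1-40) at 30 μM unlabeled, plus a tracer amount of 125I-Aβ(1-40), incubated with compound in 50 mM NaPi, 150 mM NaCl, 1 M urea, 0.02% w/v NaN3, pH 7.5. Radiolabeled fibrils retained on a 0.2 µm filter were measured. Eight compound concentrations were tested, and IC50 was taken by logit transformation of the titration curves. Values are the average of two separate experiments.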

Mus musculus [3] = test: Reduction in senile plaque load in Tg2576 mouse overexpressing human betaAPP695SWE at 60 mg/kg/day, po administered with chow for 7 months; type: functional; parameters: scale not given: the % may be the effect or the level left
Mus musculus [4] = test: Reduction in mean senile plaque area in Tg2576 mouse overexpressing human betaAPP695SWE at 60 mg/kg/day, po administered with chow; type: functional; parameters: scale not given: the % may be the effect or the level left
Mus musculus [5] = test: Reduction in senile plaque load in Tg2576 mouse overexpressing human betaAPP695SWE at 60 mg/kg/day, po administered with chow for 3 months; type: functional; parameters: scale not given: the % may be the effect or the level left
[6] = Inhibition of amyloid beta (1 to 40) aggregation assessed as appearance of smaller fragmented amyloid beta species at 50 uM by atomic force microscopy study
Mus musculus [7] = test: Reduction in mean senile plaque area in Tg2576 mouse overexpressing human betaAPP695SWE at 200 mg/kg/day, po administered with chow; type: functional; parameters: scale not given: the % may be the effect or the level left
Mus musculus [8] = test: Reduction in senile plaque load in Tg2576 mouse overexpressing human betaAPP695SWE at 200 mg/kg/day, po administered with chow for 7 months; type: functional; parameters: scale not given: the % may be the effect or the level left

SMILES	IC50 [1]	IC50 [2]	also measured
O=C(O)c1cc([N+](=O)[O-])ccc1Nc1ccc(CCc2ccc(F)c(C(F)(F)F)c2)cc1	0.8 µM	3 µM	
Cc1ccc(CCc2ccc(Nc3ccccc3C(=O)O)cc2)cc1Cl	1 µM	88 µM	
O=C(O)c1ccccc1Nc1ccc(CCCc2ccc(F)c(C(F)(F)F)c2)cc1	3 µM	5 µM	
O=C(O)c1ccccc1Nc1ccc(CCc2ccccc2)cc1	10 µM	60 µM	
O=C(O)c1ccccc1Nc1ccc(CCN2CCC3CCCCC3C2)cc1 (stereo not given)	1 µM	> 100 µM	
O=C(O)c1ccccc1Nc1ccc(CCc2cc(Cl)cc(Cl)c2)cc1	15 µM	> 100 µM	
O=C(O)c1cc(F)ccc1Nc1ccc(CCCc2ccc(Cl)c(Cl)c2)cc1	1 µM	86 µM	
COc1ccc(CCCc2ccc(Nc3ccccc3C(=O)O)cc2)cc1	17 µM	30 µM	
Cc1ccc(CCCc2ccc(Nc3ccccc3C(=O)O)cc2)cc1C	3 µM	6 µM	
O=C(O)c1ccccc1Nc1ccc(CCCc2ccc(Cl)cc2)cc1	2 µM	3 µM	
CCN(CC)c1ccc(CCCc2ccc(Nc3ccccc3C(=O)O)cc2)cc1	1 µM	3 µM	
Cc1ccc(Nc2ccc(CCc3ccc(Cl)c(Cl)c3)cc2)c(C(=O)O)c1	2 µM	> 100 µM	
Cc1ccc(Nc2ccc(CCCc3ccc(Cl)c(Cl)c3)cc2)c(C(=O)O)c1	> 100 µM	> 100 µM	
O=C(O)c1ccccc1Nc1ccc(CCCc2cc(Cl)cc(Cl)c2)cc1	3 µM	3 µM	
Cc1ccc(CCCc2ccc(Nc3ccc([N+](=O)[O-])cc3C(=O)O)cc2)cc1C	6 µM	14 µM	
Cc1ccc(CCc2ccc(Nc3ccccc3C(=O)O)cc2)cc1C	10 µM	> 100 µM	
COc1ccc(CCCc2ccc(Nc3ccc(F)cc3C(=O)O)cc2)cc1	10 µM	14 µM	
O=C(O)c1cc([N+](=O)[O-])ccc1Nc1ccc(CCCc2ccc(Cl)c(Cl)c2)cc1	1 µM	> 100 µM	
O=C(O)c1cccnc1Nc1ccc(CCc2ccc(Cl)c(Cl)c2)cc1	2 µM	7 µM	
Cc1ccc(CCCc2ccc(Nc3ccccc3C(=O)O)cc2)cc1	1 µM	9 µM	
O=C(O)c1ccccc1Nc1ccc(CCCc2ccc(Cl)c(Cl)c2)cc1	1 µM	25 µM	Activity (Mus musculus [3]): 47%; Activity (Mus musculus [4]): 2.6%; Activity (Mus musculus [5]): 45%

SMILES	IC50 [1]	IC50 [2]	also measured
O=C(O)c1cc([N+](=O)[O-])ccc1Nc1ccc(CCc2ccc(Cl)cc2Cl)cc1	4 µM	17 µM	
Cc1ccc(CCc2ccc(Nc3ccc([N+](=O)[O-])cc3C(=O)O)cc2)cc1C	2 µM	12 µM	
O=C(O)c1cc(Nc2ccc(CCc3ccc(Cl)c(Cl)c3)cc2)ccc1C(F)(F)F	35 µM	> 100 µM	
COc1ccc(CCCc2ccc(Nc3cc(F)ccc3C(=O)O)cc2)cc1	9 µM	14 µM	
O=C(O)c1ccccc1Nc1ccc(CCCc2ccc(Cl)cc2Cl)cc1	2 µM	2 µM	
O=C(O)c1cc([N+](=O)[O-])ccc1Nc1ccc(CCc2cccc(Cl)c2)cc1	0.3 µM	33 µM	
O=C(O)c1ccccc1Nc1ccc(CCc2ccccc2Cl)cc1	5 µM	> 100 µM	
O=C(O)c1cc([N+](=O)[O-])ccc1Nc1ccc(CCc2ccc(Cl)c(C(F)(F)F)c2)cc1	1 µM	16 µM	
O=C(O)c1cccc(C(F)(F)F)c1Nc1ccc(CCc2ccc(Cl)c(Cl)c2)cc1	30 µM	> 100 µM	
O=C(O)c1cc([N+](=O)[O-])ccc1Nc1ccc(CCc2ccccc2)cc1	1.5 µM	70 µM	
O=C(O)c1ccccc1Nc1ccc(CCc2cccc(F)c2)cc1	70 µM	> 100 µM	
O=C(O)c1ccccc1Nc1ccc(CCc2ccc(F)c(C(F)(F)F)c2)cc1	2 µM	> 100 µM	
Cc1ccc(CCCc2ccc(Nc3ccc(F)cc3C(=O)O)cc2)cc1C	1 µM	> 100 µM	
O=C(O)c1ccccc1Nc1ccc(CCc2ccc(Cl)c(Cl)c2)cc1	2 µM	> 100 µM	Activity [6]: Active; Activity (Mus musculus [7]): 2.1%; Activity (Mus musculus [8]): 44%
O=C(O)c1c(Nc2ccc(CCc3ccc(Cl)c(Cl)c3)cc2)cccc1C(F)(F)F	0.1 µM	70 µM	
O=C(O)c1ccc(C(F)(F)F)cc1Nc1ccc(CCc2ccc(Cl)c(Cl)c2)cc1	4 µM	27 µM	
O=C(O)c1ccccc1Nc1ccc(CCc2ccc(F)c(F)c2)cc1	2 µM	> 100 µM	
O=C(O)c1cc([N+](=O)[O-])ccc1Nc1ccc(CCc2ccccc2Cl)cc1	0.5 µM	3 µM	
COc1ccc(CCc2ccc(Nc3ccccc3C(=O)O)cc2)cc1	> 100 µM	> 100 µM	
O=C(O)c1ccccc1Nc1ccc(CCc2cccc(Cl)c2)cc1	19 µM	> 100 µM	
O=C(O)c1cc([N+](=O)[O-])ccc1Nc1ccc(CCc2ccc(Cl)c(Cl)c2)cc1	0.5 µM	43 µM	

SMILES	IC50 [1]	IC50 [2]	also measured
O=C(O)c1ccccc1Nc1ccc(CCCc2ccccc2)cc1	5 µM	14 µM	
COC(=O)c1ccc(Nc2ccc(CCc3ccc(Cl)c(Cl)c3)cc2)cc1	> 100 µM	> 100 µM	
O=C(O)c1ccccc1Nc1ccc(CCCc2cccc(Br)c2)cc1	3 µM	2 µM	
CCN(CC)c1ccc(Nc2ccc(CCc3ccc(Cl)c(Cl)c3)cc2)c(C(=O)O)c1	53 µM	> 100 µM	
O=C(O)c1cccc(Nc2ccc(CCc3ccc(Cl)c(Cl)c3)cc2)c1	10 µM	> 100 µM	
O=C(O)c1cc([N+](=O)[O-])ccc1Nc1ccc(CCN2CCC3CCCCC3C2)cc1 (stereo not given)	1 µM	5 µM	
Cc1ccc(CCCc2ccc(Nc3ncccc3C(=O)O)cc2)cc1C	9 µM	14 µM	
O=C(O)c1cccnc1Nc1ccc(CCCc2ccc(Cl)c(Cl)c2)cc1	5 µM	60 µM	
Cc1ccc(Nc2ccc(CCCc3ccc(C)c(C)c3)cc2)c(C(=O)O)c1	3 µM	16 µM	
O=C(O)c1ccccc1Nc1ccc(CCc2ccc(Cl)cc2)cc1	3 µM	> 100 µM	
O=C(O)c1cc([N+](=O)[O-])ccc1Nc1ccc(CCc2ccc(F)c(F)c2)cc1	4 µM	41 µM	
O=C(O)c1ccccc1Nc1ccc(CCc2ccc(Cl)cc2Cl)cc1	51 µM	> 100 µM	
O=C(O)c1cc(Nc2ccc(CCc3ccc(Cl)c(Cl)c3)cc2)ccc1F	3 µM	> 100 µM	
O=C(O)c1ccc(Nc2ccc(CCc3ccc(Cl)c(Cl)c3)cc2)cc1	10 µM	> 100 µM	
Cc1ccc(CCCc2ccc(Nc3cc(F)ccc3C(=O)O)cc2)cc1C	5.4 µM	12 µM	
O=C(O)c1ccccc1Nc1ccc(CCCc2ccccc2Cl)cc1	2 µM	6 µM	
O=C(O)c1cc([N+](=O)[O-])ccc1Nc1ccc(CCc2ccc(Cl)cc2)cc1	0.4 µM	15 µM	
O=C(O)c1ccccc1Nc1ccc(CCCc2ccc(F)c(F)c2)cc1	5 µM	8 µM	
CCCCN(CCCC)c1ccc(CCc2ccc(Nc3ccc([N+](=O)[O-])cc3C(=O)O)cc2)cc1	1 µM	15 µM	
O=C(O)c1ccccc1Nc1ccc(CCCc2cccc(Cl)c2)cc1	3 µM	4 µM	
